Measurements: ChEMBL document CHEMBL4396895, “Identification and Optimization of Novel Cathepsin C Inhibitors Derived from EGFR Inhibitors” (J Med Chem, 2019)

Assays:
Cytochrome P450 1A2 = target: T1, Cytochrome P450 1A2 (Homo sapiens, UniProt P05177); assay: Inhibition of CYP1A2 (unknown origin); type: ADME
T1 sequence (P05177 whole entry): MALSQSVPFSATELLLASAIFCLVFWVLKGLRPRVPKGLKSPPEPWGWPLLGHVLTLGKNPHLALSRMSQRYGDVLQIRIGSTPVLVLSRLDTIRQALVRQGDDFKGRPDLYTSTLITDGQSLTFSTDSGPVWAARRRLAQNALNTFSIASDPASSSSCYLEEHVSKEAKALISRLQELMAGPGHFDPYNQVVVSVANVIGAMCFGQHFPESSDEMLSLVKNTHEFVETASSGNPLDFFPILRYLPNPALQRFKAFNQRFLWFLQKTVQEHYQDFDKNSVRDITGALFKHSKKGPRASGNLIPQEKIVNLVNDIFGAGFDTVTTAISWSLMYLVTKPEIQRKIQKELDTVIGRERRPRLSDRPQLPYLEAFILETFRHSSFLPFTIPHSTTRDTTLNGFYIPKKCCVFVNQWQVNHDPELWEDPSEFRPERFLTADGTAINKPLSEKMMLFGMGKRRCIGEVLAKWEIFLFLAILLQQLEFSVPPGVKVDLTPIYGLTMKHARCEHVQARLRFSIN
Summary of the method: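 Tested against recombinant human cytochrome P450 isoforms 1A2, 2D6, 3A4, 2C9 and 2C19.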

[1] = Tmax in C57BL/6 mouse at 10 mg/kg, po by LC-MS/MS analysis; type: ADME, organism-based; conditions: in vivo
Summary of the method: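 Male C57BL/6 mice (n = 3) were dosed with a single IV dose of 2 mg/kg or an IP or PO dose of 10 mg/kg. Vehicle: 0.5% Methocel and 0.1% Tween-80 in citrate buffer, pH 3. Blood was drawn by eye puncture at several time points and analysed by LC-MS/MS. Parameters came from noncompartmental analysis of individual animals and are reported as means.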

[2] = Intrinsic clearance in human liver microsomes assessed per mg protein measured after 60 mins in presence of NADPH by LC-MS/MS analysis; type: ADME, Microsome; conditions: read-out: CLH

IC50 (Cytochrome P450 1A2): > 10 µM
Tmax [1]: 30 min
microsomal CLint [2]: 1.8 µL/min/mg
Compound: C=CC(=O)Nc1cc(Oc2nc(Nc3ccc(N4CCN(C)CC4)cc3OC)ccc2N2CCCCC2)ccc1C
